Three molecules from ChEMBL document CHEMBL3992563, “Piperazines as nootropic agents: New derivatives of the potent cognition-enhancer DM235 carrying hydrophilic substituents” (Bioorg Med Chem, 2017) can be followed below.

Series [1] has as its system Mus musculus. In words: Cognition enhancing effect in sc dosed CD-1 albino mouse assessed as reversal of scopolamine-induced amnesia treated 20 mins prior to training session followed by scopolamine challenge immediately after training session by passive avoidance test. Format: functional. The following applies: CD-1, sc, read-out: MED. The method, boiled down: (§1)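 Mouse passive-avoidance test using a modified Jarvik–Kopp protocol. Drug in saline with 10% DMSO, given s.c. 20 min before training in a 1:10 dilution series up to 10 mg/kg. Scopolamine 1.5 mg/kg i.p. given right after the punishment/training session. Saline controls got an extra saline injection. Each value is the mean of 12–14 mice; the read-out is minimal effective dose.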

A short description of series [2]: Half life in Sprague-Dawley rat plasma at 1 uM by LC-MS/MS analysis. It counts as ADME, cell-free. The essentials:
(§2)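 Analyte at 1 µM final in PBS or in plasma from male Sprague-Dawley rats (plasma stored at −80 °C), incubated at 37 °C. Sampled in triplicate at 0, 30, 60 and 120 min, then internal standard added. Quantified by ESI-positive LC-MS/MS in MRM mode (C18 column, formic acid/acetonitrile gradient) against calibration from 0–1.00 µM. Enalapril checked plasma hydrolytic activity; t1/2 extrapolated from concentration-time curves.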

A short description of series [3]: Half life in PBS at 1 uM by LC-MS/MS analysis. Format: physicochemical. The essentials: as §2
Series [4] deals with Mus musculus. In words: Potency index, ratio of piracetam MED to compound MED for cognition enhancing effect in sc dosed CD-1 albino mouse. It counts as functional.
Series [5] concerns Plasma. The experiment in a line: Drug level in Sprague-Dawley rat plasma treated with (1-Benzoyl-4-propionylpiperazin-2-yl)methyl acetate at 1 uM after 60 mins by LC-MS/MS analysis. It counts as ADME, cell-free. The following applies: 1 h. The essentials: as §2
Series [6] relates to Mus musculus. The experiment in a line: Cognition enhancing effect in sc dosed CD-1 albino mouse assessed as reversal of scopolamine-induced amnesia by measuring difference between training session and retention session time at MED treated 20 mins prior to training session followed by scopolamine challenge immediately after training session by passive avoidance test. It counts as functional. The essentials: as §1

Series [7] has as its system Mus musculus. In words: Toxicity in sc dosed CD-1 albino mouse assessed as gross behavior abnormality at cognition enhancing MED. It counts as organism-based. The note with it: in vivo.
The test system of series [8] is Mus musculus. In words: Toxicity in sc dosed CD-1 albino mouse assessed as effect on motor co-ordination at cognition enhancing MED by rota rod test. It counts as organism-based. The note with it: in vivo. (Falling from the rotarod earlier than controls is read as motor impairment.)
Series [9] concerns Mus musculus. In words: Toxicity in sc dosed CD-1 albino mouse assessed as effect on spontaneous motility at cognition enhancing MED by hole-board test. The note with it: in vivo. Format: organism-based.
The subject of series [10] is Plasma. In words: Drug level in Sprague-Dawley rat plasma treated with (1-Acetyl-4-(4-fluorophenylsulfonyl)piperazin-2-yl)methyl acetate at 1 uM after 60 mins by LC-MS/MS analysis. Format: ADME, cell-free. The note with it: 1 h. The method, boiled down: as §2
The test system of series [11] is Plasma. In words: Drug level in Sprague-Dawley rat plasma treated with (4-Acetyl-1-(4-fluorophenylsulfonyl)piperazin-2-yl)methyl acetate at 1 uM after 60 mins by LC-MS/MS analysis. It counts as ADME, cell-free. The note with it: 1 h. The method, boiled down: as §2

Structures are written as SMILES. Some results are limits rather than exact numbers.

By half-life is commonly meant the time needed for the level to fall by half in the phase considered.

For the molecule `CCC(=O)N1CCN(C(=O)c2ccccc2)C(CO)C1` (configuration not stated), the minimal effective dose in series [1] was 0.1 mg/kg. The half-life at 1 µM in series [2] and in series [3] was ≥ 4 h in each case. Further, the Ratio in series [4] is 3 - 300. For the same molecule, the Drug metabolism entry in series [5] is “Metabolite_Detected”. In [6], the Time was 52.6 s. Also, the Activity entry in [7], in series [8] and in series [9] was “Non-Toxic” each time.

For `CC(=O)N1CCN(S(=O)(=O)c2ccc(F)cc2)CC1CO` (configuration not stated), the minimal effective dose in [1] worked out at 10 mg/kg. The half-life at 1 µM in series [2] and in [3] was ≥ 4 h in each case. Also, in series [4], the Ratio is reported as 3 - 300. Besides, the Drug metabolism result in series [10] is given as “Metabolite_Detected”. Moreover, the Time in series [6] is listed as 48 s. Besides, the Activity result in series [7], in [8] and in [9] was “Non-Toxic” throughout.

With `CC(=O)N1CCN(S(=O)(=O)c2ccc(F)cc2)C(CO)C1` (configuration not stated), the minimal effective dose in [1] is 1 mg/kg. Besides, the half-life at 1 µM in [2] and in series [3] was ≥ 4 h each time. The Ratio in series [4] is 3 - 300. Moreover, in [11], the Drug metabolism result is on record as “Metabolite_Detected”. Also, the Time in [6] was 66.2 s. Also, the Activity entry in [7], in series [8] and in series [9] was “Non-Toxic” in each case.
